In paper PMC5199138 (Cancer chemotherapy and pharmacology, 2016):
“Also recorded” adds a separate entry of the source.

How the values were obtained:
[1] = Plasma and urine pharmacokinetics; type: in vivo, human; conditions: for AUC(0-t) / Cmax / AUC(0-inf) / half-life: human, plasma, intravenous
[2] = cited from earlier work
[3] = target: T1, Top1 (Homo sapiens, UniProt P11387); test: Top1 levels in PBMCs; type: in vivo
T1 sequence (P11387 1-765): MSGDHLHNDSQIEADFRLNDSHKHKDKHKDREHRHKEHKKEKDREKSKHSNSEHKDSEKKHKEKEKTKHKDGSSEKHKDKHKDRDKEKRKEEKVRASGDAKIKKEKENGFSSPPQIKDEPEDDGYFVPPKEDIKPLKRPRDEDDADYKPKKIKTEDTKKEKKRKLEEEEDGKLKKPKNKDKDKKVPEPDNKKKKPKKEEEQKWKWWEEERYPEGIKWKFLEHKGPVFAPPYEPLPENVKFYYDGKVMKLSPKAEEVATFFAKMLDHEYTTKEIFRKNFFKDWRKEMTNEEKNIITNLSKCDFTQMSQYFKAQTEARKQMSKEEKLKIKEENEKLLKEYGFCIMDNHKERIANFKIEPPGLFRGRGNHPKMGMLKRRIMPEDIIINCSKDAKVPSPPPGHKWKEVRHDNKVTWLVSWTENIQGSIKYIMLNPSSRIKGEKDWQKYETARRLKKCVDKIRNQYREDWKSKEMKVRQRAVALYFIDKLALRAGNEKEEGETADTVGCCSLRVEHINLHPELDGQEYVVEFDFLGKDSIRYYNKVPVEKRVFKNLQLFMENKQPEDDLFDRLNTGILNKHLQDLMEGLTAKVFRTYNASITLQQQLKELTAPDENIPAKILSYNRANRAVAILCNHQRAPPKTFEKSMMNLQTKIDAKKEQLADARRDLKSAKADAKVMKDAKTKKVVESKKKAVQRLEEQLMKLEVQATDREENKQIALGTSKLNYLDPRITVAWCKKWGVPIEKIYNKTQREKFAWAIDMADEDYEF
How it was run: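 PBMCs collected in the daily trial before dosing and 4 h after infusion start on cycle 1 days 1 and 3. Top1 measured by validated immunofluorescence assay, expressed as pg/10^7 cells. Reportable only if pre-dose Top1 exceeded twice the LLQ; samples also had to pass assay QC. Result given as percent change from baseline per patient.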

[4] = test system: patients with advanced solid tumors; test: Phase I trial, daily schedule; type: in vivo
[5] = test system: γH2AX; test: γH2AX in hair follicles; type: in vivo, human; conditions: 4 patients, daily trial, 4-6 h post-infusion vs pre-infusion; p=0.027, 1-sided
[6] = test system: patients with advanced solid tumors; test: Phase I trial, weekly schedule; type: in vivo
[7] = target: T1, Top1; test: Top1 levels in paired tumor biopsies; type: in vivo; conditions: of the 8 patients on the daily schedule
How it was run: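 Daily schedule: tumor biopsies taken at baseline and 2–4 h after infusion start on cycle 1 day 3. Top1 quantified by validated immunofluorescence assay (pg/μg protein). Pre-dose value had to exceed twice the LLQ to allow detection of a 50% reduction. Reported as percent change from baseline for each patient.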

[8] = weekly trial, Total (N=21), all dose levels, SD of geometric mean in parenthesis
[9] = weekly trial, W1, 60 mg/m^2 over 3 h, N=6, SD of geometric mean in parenthesis
[10] = weekly trial, W2, 90 mg/m^2 over 3 h, N=8, SD of geometric mean in parenthesis
[11] = weekly trial, W3, 135 mg/m^2 over 3 h, N=7, SD of geometric mean in parenthesis

COc1cc2c3c(n(CCCN4CCOCC4)c(=O)c2cc1OC)-c1cc2c(cc1C3=O)OCO2 [indotecan]
Renal excretion 0–24 h ([1]; daily trial, D1, 2.5 mg/m^2 over 1 h, N=1): 0.49% dose
Renal excretion 0–24 h ([1]; daily trial, D2, 5 mg/m^2 over 1 h, N=3, SD of geometric mean in parenthesis): 0.48% (0.21%) % dose
Renal excretion 0–24 h ([1]; daily trial, D3, 10 mg/m^2 over 1 h, N=1): 0.36% dose
Renal excretion 0–24 h ([1]; daily trial, D4, 20 mg/m^2 over 1 h, N=1): 0.26% dose
Renal excretion 0–24 h ([1]; daily trial, D5a, 60 mg/m^2 over 1 h, N=6, SD of geometric mean in parenthesis): 0.18% (0.17%) % dose
Renal excretion 0–24 h ([1]; daily trial, D6, 80 mg/m^2 over 1 h, N=3, SD of geometric mean in parenthesis): 0.26% (0.03%) % dose
Renal excretion 0–24 h ([1]; daily trial, Total (N=20), all dose levels, SD of geometric mean in parenthesis): 0.24% (0.17%) % dose
Clearance as share of human hepatic blood flow ([1]; hepatic blood flow from ref 15): approximately 2%
AUC(0-t) ([1]; 2.5 mg/m2, AUC0–24, daily trial, D1, 2.5 mg/m^2 over 1 h, N=1): 547 ng·h/mL
Cmax ([1]; 2.5 mg/m2, Cmax, daily trial, D1, 2.5 mg/m^2 over 1 h, N=1): 94.3 ng/mL
AUC(0-t) ([1]; 5 mg/m2, AUC0–24, daily trial, D2, 5 mg/m^2 over 1 h, N=3, SD of geometric mean in parenthesis): 1450 ng·h/mL
Cmax ([1]; 5 mg/m2, Cmax, daily trial, D2, 5 mg/m^2 over 1 h, N=3, SD of geometric mean in parenthesis): 191 ng/mL
AUC(0-inf) ([1]; 60 mg/m2): 56400 ng·h/mL
AUC(0-t) ([1]; 60 mg/m2, AUC0–24, daily trial, D5a, 60 mg/m^2 over 1 h, N=6, SD of geometric mean in parenthesis): 12800 ng·h/mL
AUC(0-t) ([1]; 60 mg/m2, AUC0–24, weekly trial, W1, 60 mg/m^2 over 3 h, N=6, SD of geometric mean in parenthesis): 13700 ng·h/mL
Cmax ([1]; 60 mg/m2, Cmax, daily trial, D5a, 60 mg/m^2 over 1 h, N=6, SD of geometric mean in parenthesis): 1610 ng/mL
Cmax ([1]; 60 mg/m2, Cmax, weekly trial, W1, 60 mg/m^2 over 3 h, N=6, SD of geometric mean in parenthesis): 1270 ng/mL
half-life ([1]; 60 mg/m2, t1/2, weekly trial, W1, 60 mg/m^2 over 3 h, N=6, SD of geometric mean in parenthesis): 89 h
AUC(0-t) ([1]; 80 mg/m2, AUC0–24, daily trial, D6, 80 mg/m^2 over 1 h, N=3, SD of geometric mean in parenthesis): 14700 ng·h/mL
Cmax ([1]; 80 mg/m2, Cmax, daily trial, D6, 80 mg/m^2 over 1 h, N=3, SD of geometric mean in parenthesis): 1650 ng/mL
AUC(0-inf) ([1]; 90 mg/m2): 88600 ng·h/mL
AUC(0-t) ([1]; 90 mg/m2, AUC0–24, weekly trial, W2, 90 mg/m^2 over 3 h, N=8, SD of geometric mean in parenthesis): 18700 ng·h/mL
Cmax ([1]; 90 mg/m2, Cmax, weekly trial, W2, 90 mg/m^2 over 3 h, N=8, SD of geometric mean in parenthesis): 1690 ng/mL
half-life ([1]; 90 mg/m2, t1/2, weekly trial, W2, 90 mg/m^2 over 3 h, N=8, SD of geometric mean in parenthesis): 74 h
AUC(0-inf) ([1]; 135 mg/m2): 70800 ng·h/mL
AUC(0-t) ([1]; 135 mg/m2, AUC0–24, weekly trial, W3, 135 mg/m^2 over 3 h, N=7, SD of geometric mean in parenthesis): 21500 ng·h/mL
Cmax ([1]; 135 mg/m2, Cmax, weekly trial, W3, 135 mg/m^2 over 3 h, N=7, SD of geometric mean in parenthesis): 1930 ng/mL
half-life ([1]; 135 mg/m2, t1/2, weekly trial, W3, 135 mg/m^2 over 3 h, N=7, SD of geometric mean in parenthesis): 50 h
Inter-patient variability, coefficient of variation in drug clearance ([1]; in vivo): 58%
Clearance ([1]; patients): 1 L/h/m^2
CL [1, 8]: 1.27 (0.74) L/h/m^2
Renal excretion 0–24 h [1, 8]: 0.19% (0.13%) % dose
Vss [1, 8]: 109 (69) L/m^2
CL [1, 9]: 1.06 (0.34) L/h/m^2
Renal excretion 0–24 h [1, 9]: 0.21% (0.08%) % dose
Vss [1, 9]: 116 (121) L/m^2
CL [1, 10]: 1.02 (0.73) L/h/m^2
Renal excretion 0–24 h [1, 10]: 0.15% (0.13%) % dose
Vss [1, 10]: 99.3 (32.6) L/m^2
CL [1, 11]: 1.91 (0.73) L/h/m^2
Renal excretion 0–24 h [1, 11]: 0.22% (0.16%) % dose
Vss [1, 11]: 114 (39) L/m^2
Drug in the unbound state (protein binding) [2]: approximately 2%
Effects of treatment on PBMC Top1 levels ([3]; DL-D2 through DL-D6, 4 h after start of infusion, cycle 1 days 1 and 3): inconclusive
Decrease in PBMC Top1 level ([3]; patients #0003 and #0015, post-dose vs baseline): > 70%
Maximum tolerated dose (MTD) ([4]; daily for 5 days in 28-day cycles, iv over 1 h): 60 mg/m^2/day
Objective response (RECIST) ([4]; daily schedule, 21 patients): No objective responses were observed on either schedule; also recorded: no patient on either schedule had an objective response
Principal toxicity ([4]; in vivo): myelosuppression
γH2AX formation in hair bulbs [5]: induced significant DNA damage
Maximum tolerated dose (MTD) ([6]; days 1, 8, 15 in 28-day cycles, iv over 3 h): 90 mg/m^2
Principal toxicity ([6]; in vivo): myelosuppression
Objective response (RECIST) ([6]; weekly schedule, 21 patients): No objective responses were observed on either schedule; also recorded: no patient on either schedule had an objective response
Number of patients with significant Top1 decreases in post-treatment biopsies [7]: 3
